This is an account of results in PMC4298165 (Cell, 2014).

One assay relates to endogenous TRiC. The experiment in a line: Biotin affinity isolation from HEK293 extracts and TRiC immunoblot. In kind it is binding, human. To be noted: biotinylated peptide, HEK293 extract, immunoblot against CCT5 and CCT2. Background: Immunoblotting shows a protein as a band on a membrane.
Assay [1] concerns ApiCCT3. Nature of the assay: NMR chemical-shift mapping, 15N-labeled p6 with unlabeled ApiCCT3. In kind it is binding. To be noted: 15N-1H HSQC, 0, 2.5, 5 and 10-fold excess ApiCCT3. In a few lines:
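Recombinant p6 was expressed with 15N/13C isotope labeling and purified. Chemical-shift mapping used 300 µM protein samples on an 800 MHz spectrometer with a cryogenic probe.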

Another assay has as its system CCT3. The following applies: cited from earlier work.
For assay [2], the system named is ApiCCT3. In kind it is binding. To be noted: 15N-1H HSQC.
Another assay has as its system intact purified TRiC. Nature of the assay: NMR chemical shift perturbation of 15N p6 with intact purified TRiC. In kind it is binding. To be noted: Fig. S4D.
In a further assay the test system is TRiC. The experiment in a line: Crosslinking-mass spectrometry. In kind it is binding. The following applies: DSS crosslinking, trypsin, tandem MS, xQuest. In a few lines: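 Intact TRiC crosslinked with DSS to full-length actin, tubulin or HIV Gag. Crosslinked samples were trypsin-digested and enriched for crosslinked species before MS. Crosslink sites on CCT subunits were mapped onto the apical-domain structure.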

For assay [3], the target named is T1, apical domain of CCT3 (ApiCCT3) (UniProt P49368 210-380).
T1 sequence (looked up): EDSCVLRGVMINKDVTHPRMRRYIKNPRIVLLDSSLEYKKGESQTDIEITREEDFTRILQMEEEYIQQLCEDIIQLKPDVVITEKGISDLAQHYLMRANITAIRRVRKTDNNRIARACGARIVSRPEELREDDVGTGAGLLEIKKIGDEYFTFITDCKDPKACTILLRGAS
The experiment in a line: SPR. For orientation: Surface plasmon resonance follows binding to a sensor surface in real time, without labels.

A further assay has as its system p6. Nature of the assay: SPR kinetics of ApiCCT3 alanine mutants on immobilized p6. In kind it is binding, HIV. To be noted: 31 surface-exposed residues substituted.

For “p6: 54 amino acid long HIV protein p6 (LQSRPEPTAPPEESFRSGVETTTPPQKQEPIDKELYPLTSLRSLFGNDPSSQ)”, the “binding to endogenous TRiC” value with endogenous TRiC is recorded as “bound TRiC”. In the assay on ApiCCT3 [1], the “chemical shift perturbation of 15N-p6 by ApiCCT3” value was “concentration-dependent chemical shift perturbation in a subset of peaks”. Also, in the assay with CCT3, the “association with CCT3” value was “associate directly with subunit CCT3 of TRiC”. Moreover, the “chemical shift perturbation of 15N-ApiCCT3” value with ApiCCT3 [2] (300 µM protein sample, 800 MHz, 0, 5, 10, 20-fold excess p6 (Fig. 2)) is recorded as “concentration-dependent shifts in a specific subset of peaks”. In the assay with ApiCCT3 [2] (> 0.1 p.p.m.), the “number of ApiCCT3 peaks perturbed weakly” value was 4 peaks. Besides, the “number of ApiCCT3 peaks strongly perturbed” value in the assay with ApiCCT3 [2] (> 0.2 p.p.m.) is reported as 5 peaks. For the same molecule, the “chemical shift perturbation of 15N p6 by intact TRiC” value in the assay on intact purified TRiC is on record as “the same subset of p6 residues was affected upon addition of intact TRiC”.
Regarding actin, the “location of heterotypic TRiC crosslinks” value in the assay with TRiC is “localized to substrate determinants previously implicated in TRiC binding”.

B1: tubulin: full length physiological substrate of TRiC (protein)
chain: MREIIHISTGQCGNQIGAAFWETICGEHGLDFNGTYHGHDDIQKERLNVYFNEASSGKWVPRSINVDLEPGTIDAVRNSAIGNLFRPDNYIFGQSSAGNVWAKGHYTEGAELVDSVMDVIRREAEGCDSLQGFQITHSLGGGTGSGMGTLLISKIREEFPDRMMATFSVLPSPKTSDTVVEPYNATLSVHQLVEHSDETFCIDNEALYDICQRTLKLNQPSYGDLNNLVSSVMSGVTTSLRYPGQLNSDLRKLAVNLVPFPRLHFFMVGYAPLTAIGSQSFRSLTVPELTQQMFDAKNMMAAADPRNGRYLTVAAFFRGKVSVKEVEDEMHKVQSKNSDYFVEWIPNNVQTAVCSVAPQGLDMAATFIANSTSIQELFKRVGDQFSAMFKRKAFLHWYTSEGMDELEFSEAESNMNDLVSEYQQYQEATVEDDEEVDENGDFGAPQNQDEPITENFE
As for B1, in the assay on TRiC, the “crosslinks to TRiC subunits” value was “crosslinked to multiple TRiC subunits through specific regions in the polypeptide” and the “location of heterotypic TRiC crosslinks” value is given as “localized to substrate determinants previously implicated in TRiC binding”.

B2: HIV protein p6 (natural protein)
chain: LQSRPEPTAPPEESFRSGVETTTPPQKQEPIDKELYPLTSLRSLFGNDPSSQ
As to B2, the Kd (as a rule, the equilibrium constant for the complex coming apart) in assay [3] is 250 to 500 nM.

B3: Y274A (protein)
chain: MMGHRPVLVLSQNTKRESGRKVQSGNINAAKTIADIIRTCLGPKSMMKMLLDPMGGIVMTNDGNAILREIQVQHPAAKSMIEISRTQDEEVGDGTTSVIILAGEMLSVAEHFLEQQMHPTVVISAYRKALDDMISTLKKISIPVDISDSDMMLNIINSSITTKAISRWSSLACNIALDAVKMVQFEENGRKEIDIKKYARVEKIPGGIIEDSCVLRGVMINKDVTHPRMRRYIKNPRIVLLDSSLEYKKGESQTDIEITREEDFTRILQMEEEAIQQLCEDIIQLKPDVVITEKGISDLAQHYLMRANITAIRRVRKTDNNRIARACGARIVSRPEELREDDVGTGAGLLEIKKIGDEYFTFITDCKDPKACTILLRGASKEILSEVERNLQDAMQVCRNVLLDPQLVPGGGASEMAVAHALTEKSKAMTGVEQWPYRAVAQALEVIPRTLIQNCGASTIRLLTSLRAKHTQENCETWGVNGETGTLVDMKELGIWEPLAVKLQTYKTAVETAVLLLRIDDIVSGHKKKGDDQSRQGGAPDAGQE
As for B3, the “impact of Ala substitution in ApiCCT3 on p6 binding” value with p6 is recorded as “no impact on p6 binding”.
